A selection: hits, their analogues and other compounds. The true share with any hit is near 4.3%.
UBC13 inh – human UBC13 polyubiquitination inhibition. AID 485273. inhibition, % at 20 µM. UBC13 polyubiquitin chain formation, TR-FRET. P61088. 330,000 compounds, 0.47% hits; in the data active = inhibition above about 45%, passing the limit was not always enough; inconclusive = no clear call, values can overlap the other calls
Target sequence (P61088 whole entry, looked up): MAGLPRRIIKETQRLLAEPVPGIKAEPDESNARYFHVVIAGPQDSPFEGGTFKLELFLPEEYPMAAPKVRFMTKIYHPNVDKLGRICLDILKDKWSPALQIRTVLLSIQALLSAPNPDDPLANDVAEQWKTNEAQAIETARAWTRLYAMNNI
RBBP9 inhibitor – inhibitors of human serine hydrolase RBBP9; AID 1515; 220,000 compounds, 0.2% hits; O75884; inhibition, % at 7.94 µM; recombinant RBBP9, FP-Rh probe fluorescence polarization;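 active = inhibition above the campaign mean of all tested compounds plus 3 SD, cut at about 14% in these data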;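 also: plate controls were DMSO wells with RBBP9 for no effect and wells lacking RBBP9 protein for full effect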
Target sequence (O75884 whole entry, looked up): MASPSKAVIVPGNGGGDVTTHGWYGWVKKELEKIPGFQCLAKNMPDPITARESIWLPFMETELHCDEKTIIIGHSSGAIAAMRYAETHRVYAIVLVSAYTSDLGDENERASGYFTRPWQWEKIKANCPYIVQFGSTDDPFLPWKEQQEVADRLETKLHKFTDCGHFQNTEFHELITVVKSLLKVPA
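Controls: DMSO-treated enzyme wells and wells lacking RBBP9 | Material: RBBP9 protein | Technique: Fluorescence polarization | Replication: Single well per compound, no replicates | Buffer or medium: Tris-NaCl-Pluronic buffer, pH 8.0 | Timing: 30 min compound preincubation, 45 min probe labeling, 25 °C | Read-out basis: Percent inhibition from mP, scaled between DMSO and no-protein wells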
Rin1-Abl PPI inh – human Rin1-Abl interaction inhibition; TR-FRET Rin1/Abl binding, biochemical; inhibition, % at 7.35 µM; 360,000 compounds, 0.4% hits; in the data active = inhibition above about 5%, passing the limit was not always enough
ALR inh – inhibitors of human sulfhydryl oxidase ALR. purified ALR, DTT oxidation, H2O2 HRP-luminol luminescence. inhibition, % (concentration not given with the values). 290,000 compounds, 3.8% hits;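 active = mean replicate inhibition above about 79%, with every replicate also reaching it, limit read from the data; inconclusive = only one of the two criteria met; inactive = mean below limit and not every replicate reaching it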
SUMO HTRF inh – blocks human SUMOylation mediated by UBC9; HTRF SUMOylation assay, SAE1/SAE2 + UBC9, in vitro; inhibition, % at 35 µM; 290,000 compounds, 0.36% hits; in the data active = inhibition above about 50%, passing the limit was not always enough; inconclusive = no clear call, values can overlap the other calls
Target sequence (P63279 whole entry, looked up): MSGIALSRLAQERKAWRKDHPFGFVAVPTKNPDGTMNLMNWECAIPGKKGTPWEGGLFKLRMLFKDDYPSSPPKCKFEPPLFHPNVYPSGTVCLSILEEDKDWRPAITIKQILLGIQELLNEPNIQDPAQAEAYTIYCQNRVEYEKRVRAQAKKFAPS
PREPL inhibitor – human PREPL enzyme inhibition. Q4J6C6. recombinant PREPL, fluorescence polarization activity-based probe. inhibition, % at 5.96 µM. 320,000 compounds, 0.68% hits. AID 2751; in the data active = inhibition above about 43%;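 also: 0% = enzyme with DMSO and 100% = wells lacking enzyme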
RBBP9 inh conf – confirmation of human RBBP9 inhibitors | shares compounds with RBBP9 inhibitor | recombinant RBBP9, FP-Rh probe fluorescence polarization | inhibition, % at 7.94 µM | 410 compounds, 36% hits;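 active = inhibition above the hit cutoff derived for the primary screen, cut at about 15% in these data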;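 also: 0% = RBBP9 with DMSO and 100% = wells lacking RBBP9 protein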
PREPL inh cf – confirmation of human PREPL enzyme inhibitors; recombinant PREPL, fluorescence polarization activity probe; 2,000 compounds, 67% hits; AID 2803; shares compounds with PREPL inhibitor; inhibition, % at 5.96 µM; in the data active = inhibition above about 43%;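 also: 0% = protein with DMSO and 100% = wells lacking protein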
Rin1-Abl confirm – confirmation of inhibitors of human Rin1-Abl interaction; inhibition, % at 7.35 µM; 1,300 compounds, 49% hits; shares compounds with Rin1-Abl PPI inh; TR-FRET Rin1-Abl binding, purified proteins
GFP quench – quenches GFP fluorescence, counter-screen for Rin1-Abl inhibitors. shares compounds with Rin1-Abl PPI inh. 1,300 compounds, 8.5% hits. inhibition, % at 6.75 µM. inhibitors/quenchers counterscreen;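 also: ABL1-eGFP fusion protein alone without its partner RIN1-SBP; 0% = protein with vehicle and 100% = wells lacking protein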
Active calls of the source: *; u = inconclusive; x = no result shown. Rule as the data show it, unless noted: active = inhibition above about 6.5%; inactive = the rest.

SMILES	UBC13 inh	RBBP9 inhibitor	Rin1-Abl PPI inh	ALR inh	SUMO HTRF inh	PREPL inhibitor	PREPL inh cf	others
C[C@H](CO)N1C[C@H](C)[C@H](CN(C)Cc2cccc(C(F)(F)F)c2)OCc2ccccc2-c2c(n(C)c3ccccc23)C1=O	x	x	-3	x	x	x	x
Cn1c(N2CCOCC2)nc2c1c(=O)n(Cc1ccc(Cl)c(Cl)c1)c(=O)n2C	9	18*	0	-1	11	44*	26	RBBP9 inh conf=4
COc1ccccc1C(=O)NC(=O)COC(=O)c1nccnc1N	18	x	1	-15	x	-2	x
Cc1cc2cc(CNC(=O)Nc3cccc(Cl)c3)ccc2n1C	-5	-8	-1	-2	13	14	x
c1ccc(-c2cc(N3CCCCC3)ncn2)cc1	19	-4	-2	-6	3	-10	x
CCN(CCN(C)C)C(=O)C1CCN(S(=O)(=O)c2c(C)noc2/C=C/c2ccccc2F)CC1	4	x	-8	-7	x	44*	42
Oc1ccc(/C=N/Nc2ccnc3cc(Cl)ccc23)cc1O	-8	25*	11*	67	-14	54*	36	RBBP9 inh conf=97*;Rin1-Abl confirm=6;GFP quench=3
C=CCn1c(N2CCN(c3ccc(OC)cc3)CC2)nc2c1c(=O)[nH]c(=O)n2C	12	-8	0	x	-2	49*	38
COc1ccc(CN2CCN(c3cc(C)nc4c5c(C)cc(C)nc5nn34)CC2)cc1F	15	x	-2	x	32	46*	34
CC1CC(=Cc2ccc([N+](=O)[O-])cc2)C(=O)O1 (centres undefined)	x	x	-4	x	x	x	x
CN(C)S(=O)(=O)c1cccc(NC(=S)N/N=C/c2ccc(O)c(O)c2O)c1	x	32*	27*	x	52*	x	x	RBBP9 inh conf=51*;Rin1-Abl confirm=18*;GFP quench=10*
CCNS(=O)(=O)c1ccc(CCC(N)=O)cc1	4	3	6	2	-3	-1	x
COc1cc(/C=C2/C(=O)NN(c3ccc(Cl)c(Cl)c3)C2=O)cc([N+](=O)[O-])c1O	x	x	0	98*	13	53*	20
COc1cccc(OC)c1C(=O)Nc1ccc(CN2CCCCC2)cc1	8	2	-1	x	5	3	x
CC(=O)Oc1cc(O)c2c(=O)c(OC(C)=O)c(-c3ccc(OC(C)=O)c(OC(C)=O)c3)oc2c1	0	x	4	82*	x	44*	20
CC1=NN(c2ccccc2)C(=O)/C1=C\c1cc(C)n(C)c1C	-25	-5	-7	4	6	1	x
O=C(CN1CCCCCC1)NN(Cc1ccccc1)c1ccccc1	6	-4	-3	12	2	-14	x
Cc1cc(NS(=O)(=O)c2ccc(Nc3nc(-c4sc(NC(=O)c5ccccc5)nc4C)cs3)cc2)no1	-3	1	x	55	35	66*	63*
N#C/C(=C\c1cccs1)c1nc2ccccc2[nH]1	x	-4	-4	x	-5	37	x
Nc1cc(Br)cc2c1[nH]c(=O)c1ccccc12	x	x	-3	x	x	x	x
C=CCNC(=O)/C(C#N)=C/c1c(N2CCN(c3ccc(OC)cc3)CC2)nc2c(C)cccn2c1=O	5	x	-1	3	20	57*	50*
CCn1c(=O)cc(SCC(=O)NCc2cccnc2)c2ccccc21	28	-1	-29	-3	-8	9	x
c1ccc(-c2cc3cc4c(cc3cn2)OCO4)cc1	17	x	3	-2	x	2	x
O=C1OC[C@@H]2CCCN2C(=O)[C@@H](CC(=O)N(CCO)Cc2ccccc2)C/C=C\C[C@H]1Cc1ccc(F)cc1	10	x	3	-12	x	53*	40
CC(=O)NNc1nc(-c2ccccc2)cs1	-4	-6	3	11	6	6	x
SMILES	UBC13 inh	RBBP9 inhibitor	Rin1-Abl PPI inh	ALR inh	SUMO HTRF inh	PREPL inhibitor	PREPL inh cf	others
CCN(CC)S(=O)(=O)c1cccc(C(=O)N/N=C/c2ccc(O)c(O)c2O)c1	x	18*	18*	98*	50*	10	x	RBBP9 inh conf=66*;Rin1-Abl confirm=15*;GFP quench=11*
CCCc1cc(CN2CCOCC2)c(O)c(CN2CCOCC2)c1O	x	x	0	x	x	x	x
CSc1nc2nc(C)c(CCC(=O)OCC(=O)Nc3ccc(F)cc3)c(C)n2n1	-6	x	1	x	x	x	x
Cc1cccc[n+]1CC(=O)Nc1ccc([N+](=O)[O-])cc1Cl	3	3	-1	-11	8	8	x
CN=c1scc(-c2ccccc2F)n1/N=C/c1ccc(O)c(O)c1O	x	33*	6.3*	x	6	x	x	RBBP9 inh conf=59*;Rin1-Abl confirm=8.8*;GFP quench=6.7*
Cc1cccc(OCC(=O)Nc2ccc(N3CCN(C(=O)c4ccco4)CC3)cc2)c1C	-4	2	7	-2	-1	48*	47*
Cc1cc(N)ccc1-n1c(C)ccc1C	-4	31*	2	17	20	59*	11	RBBP9 inh conf=-56
COc1ccccc1NC(=O)Nc1nc(CC(=O)Nc2ccc(N(C)C)cc2)cs1	4	x	0	49	x	47*	43*
COC(=O)C1=C(CCc2ccccc2)NC(=O)NC1c1ccc([N+](=O)[O-])cc1 (centres undefined)	-2	x	1	-3	x	8	x
Cc1ccc(C(=O)NCc2ccco2)cc1Br	-13	-12	0	41	4	-5	x
COc1ccc(O)c(/C=N/NC(=S)Nc2cccc(S(=O)(=O)N(C)C)c2)c1	x	-8	0	73	-32	13	x
Cc1nc2ccc(NC(=O)C3(C)CCCN(C(C)C)C3)cc2o1 (centres undefined)	x	x	-1	x	x	x	x
C#Cc1ccc([C@@H]2C=C(C(=O)N3CCOCC3)O[C@H](OCc3ccc(CO)cc3)C2)cc1	10	x	1	-13	x	45*	44*
CCCCN(C1CCS(=O)(=O)C1)S(=O)(=O)c1ccc(OC)cc1 (centres undefined)	-8	x	5	14	x	-5	x
Fc1cccc(CCN2CCNC[C@@H]2CC2CCCCC2)c1	24	x	3	-1	x	44*	42
NS(=O)(=O)c1ccc(N/N=C/c2ccc(O)c(O)c2O)c([N+](=O)[O-])c1	x	64*	40*	x	u	x	x	RBBP9 inh conf=84*;Rin1-Abl confirm=46*;GFP quench=30*
CCOC(=O)c1[nH]c2cc(OC)c(OC)cc2c1NC(=O)CN1CCN(c2ccc(OC)cc2)C(C)C1 (centres undefined)	4	3	x	68	-8	85*	78*
NCCCn1c(C(=O)c2cc(Cl)c(N)c(Cl)c2)c2ccc([N+](=O)[O-])cc2[n+]1[O-]	15	x	-3	-79	x	61*	69*
